The structures appear in SMILES notation.

The test system of data set [1] is Lung. Nature of the data set: Drug level in human LNCaP cells xenografted NSG mouse lung at 20 nmol, ip measured after 24 hrs by liquid scintillation counting method. The class given is ADME, organism-based. The following applies: in vivo. In a few lines:
(§1)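 Male NSG mice bearing subcutaneous flank LNCaP xenografts. The graft was 2.5M cells in 200 μL of 1:1 culture medium/matrigel, using cells at or below passage 25 with >90% viability by trypan blue. C-14 labeled compound was given i.p. at 20 nmol per animal 4-8 weeks after engraftment. Mice were euthanized by CO2. Tumor, kidney, liver and lung were excised.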
A general note: Xenograft models place foreign cells or tissue in a host animal.

The subject of data set [2] is Liver. Nature of the data set: Drug level in human LNCaP cells xenografted NSG mouse liver at 20 nmol, ip measured after 24 hrs by liquid scintillation counting method. The settings on record: in vivo. The class given is ADME, organism-based. In a few lines: as §1
In data set [3] the test system is Tumour. In words: Drug level in human LNCaP cells xenografted NSG mouse tumor at 20 nmol, ip measured after 24 hrs by liquid scintillation counting method. The class given is ADME, organism-based, Neoplasm. The following applies: in vivo. In a few lines:
as §1

Data set [4] concerns Kidney. Nature of the data set: Drug level in human LNCaP cells xenografted NSG mouse kidney at 20 nmol, ip measured after 24 hrs by liquid scintillation counting method. The settings on record: in vivo. The class given is ADME, organism-based. In a few lines:
as §1

Data set [5] relates to Tumour. In words: Drug level in human LNCaP cells xenografted NSG mouse tumor at 20 nmol, ip dosed on days 1, 4 and 7 measured 24 hrs after last dose by liquid scintillation counting method. The class given is ADME, organism-based, Neoplasm. The following applies: in vivo, read-out: Drug uptake. In outline:
as §1

The test system of data set [6] is Kidney. In words: Drug level in human LNCaP cells xenografted NSG mouse kidney at 20 nmol, ip measured up to 1 to 7 days by liquid scintillation counting method. The class given is ADME, organism-based. The following applies: in vivo. In a few lines:
as §1

The test system of data set [7] is Tumour. Nature of the data set: Drug level in human LNCaP cells xenografted NSG mouse tumor at 20 nmol, ip dosed on days 1, 4 and 7 measured 24 hrs after last dose by liquid scintillation counting method relative to single injection dose. The class given is ADME, organism-based, Neoplasm. The following applies: in vivo. In a few lines: as §1
Data set [8] concerns Tumour. In words: Drug level in human LNCaP cells xenografted NSG mouse tumor at 20 nmol, ip measured after 24 hrs by liquid scintillation counting method relative to other tissues. The class given is ADME, organism-based, Neoplasm. The settings on record: in vivo. In outline:
as §1

For data set [9], the system named is Kidney. Nature of the data set: Drug level in human LNCaP cells xenografted NSG mouse kidney at 20 nmol, ip dosed on days 1, 4 and 7 measured 24 hrs after last dose by liquid scintillation counting method relative to single injection dose. The class given is ADME, organism-based. The following applies: in vivo. In a few lines: as §1
The test system of data set [10] is Liver. In words: Drug level in human LNCaP cells xenografted NSG mouse liver at 20 nmol, ip measured up to 1 to 7 days by liquid scintillation counting method. The class given is ADME, organism-based. The following applies: in vivo. In a few lines:
as §1

Data set [11] deals with Liver. Nature of the data set: Drug level in human LNCaP cells xenografted NSG mouse liver at 20 nmol, ip measured after 24 hrs by liquid scintillation counting method relative to kidney. The class given is ADME, organism-based. The following applies: in vivo. In outline: as §1
Data set [12] relates to Tumour. Nature of the data set: Drug level in human LNCaP cells xenografted NSG mouse tumor at 20 nmol, ip measured after 24 hrs by liquid scintillation counting method relative to liver. The class given is ADME, organism-based. The settings on record: in vivo. In outline: as §1
For data set [13], the system named is Liver. In words: Drug level in human LNCaP cells xenografted NSG mouse liver at 20 nmol, ip measured after 24 hrs by liquid scintillation counting method relative to lung. The following applies: in vivo. The class given is ADME, organism-based. In a few lines: as §1
Data set [14] has as its system Lung. In words: Drug level in human LNCaP cells xenografted NSG mouse lung at 20 nmol, ip measured up to 1 to 7 days by liquid scintillation counting method. The class given is ADME, organism-based. The following applies: in vivo. In a few lines:
as §1

Data set [15] concerns Liver. Nature of the data set: Drug level in human LNCaP cells xenografted NSG mouse liver at 20 nmol, ip dosed on days 1, 4 and 7 measured 24 hrs after last dose by liquid scintillation counting method relative to single injection dose. The class given is ADME, organism-based. The following applies: in vivo. In outline: as §1
The test system of data set [16] is Tumour. Nature of the data set: Drug level in human LNCaP cells xenografted NSG mouse tumor at 20 nmol, ip measured up to 1 to 7 days by liquid scintillation counting method. The class given is ADME, organism-based, Neoplasm. The settings on record: in vivo. In outline:
as §1

Data set [17] relates to Tumour. Nature of the data set: Drug level in human LNCaP cells xenografted NSG mouse tumor at 20 nmol, ip measured after 4 hrs by liquid scintillation counting method relative to liver. The class given is ADME, organism-based. The settings on record: in vivo. In a few lines:
as §1

Consider `C[14C](=O)N[C@H](CCNC(=O)c1cc(NC(=O)c2cc(NC(=O)c3cc(NC(=O)c4nccn4C)cn3C)cn2C)cn1C)C(=O)Nc1cn(C)c(C(=O)Nc2cc(C(=O)Nc3cc(C(=O)Nc4cc(C(=O)NCCCN(C)CCCNC(=O)c5cccc(C(=O)O)c5)n(C)c4)n(C)c3)n(C)c2)n1`, for which the Drug uptake entry in [1], in data set [2], in data set [3] and in [4] was “Active” each time.
For `CN(CCCNC(=O)c1cc(NC(=O)c2cc(NC(=O)c3cc(NC(=O)c4nc(NC(=O)[C@H](N)CCNC(=O)c5cc(NC(=O)c6cc(NC(=O)c7cc(NC(=O)c8nccn8C)cn7C)cn6C)cn5C)cn4C)cn3C)cn2C)cn1C)CCCN[14C](=O)c1cccc([14C](=O)O)c1`, the Drug uptake is 0.93 mg/kg in data set [1], “Active” in data set [2], “Active” in data set [3] and “Active” in [4].
As for `CC(=O)N[C@H](CCNC(=O)c1cc(NC(=O)c2cc(NC(=O)c3cc(NC(=O)c4nccn4C)cn3C)cn2C)cn1C)C(=O)Nc1cn(C)c(C(=O)Nc2cc(C(=O)Nc3cc(C(=O)Nc4cc(C(=O)NCCCN(C)CCCN[14C](=O)c5cccc([14C](=O)O)c5)n(C)c4)n(C)c3)n(C)c2)n1`, the concentration in [5] was 2500 nM; in data set [3] (read-out: Drug uptake), 1060 nM. In addition, the Drug uptake amounted to 0.05 mg/kg in [6]; 0.12 mg/kg in data set [1]; 0.27 mg/kg in data set [10]; 1.04 mg/kg in data set [2]; 0.06 mg/kg in data set [14]; 0.25 mg/kg in [4]. Also, the Drug uptake in data set [16] stood at 0.45 mg/kg. For the same molecule, the “fold change (FC)” value in data set [7] is 2.4; in data set [8] it was 2; in data set [9] it was 1.8; in data set [11], 4.2; in data set [12], 1.5; in data set [13], 8.7. The “fold change (FC)” value in data set [15] is reported as 1.8; in data set [17] it was 2.

Source of the values: ChEMBL document CHEMBL3351477, “A C-14 labeled Py-Im polyamide localizes to a subcutaneous prostate cancer tumor” (Bioorg Med Chem, 2014).
